Laboratory results taken from ChEMBL document CHEMBL3352437, “Novel 3,5-bis(arylidene)-4-oxo-1-piperidinyl dimers: structure-activity relationships and potent antileukemic and antilymphoma cytotoxicity” (Eur J Med Chem, 2014).

Assays:
[1] = Cytotoxicity against human MOLT3 cells assessed as dead cells at 1 uM after 24 hrs; format: functional, MOLT-3
Summary of the method: (§1)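 Dienones added as DMSO solutions to cells in RPMI medium and incubated 24 h at 37°C. Cytotoxicity was scored as cell-membrane disruption by propidium iodide staining and expressed as percentage of dead cells, averaged over three independent experiments.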

YT = experiment: Cytotoxicity against human YT cells assessed as dead cells at 1 uM after 24 hrs; format: functional; summary of the method: as §1
[2] = Cytotoxicity against human MDA231 cells assessed as dead cells at 1 uM after 24 hrs; format: functional, MDA-MB-231; summary of the method: as §1
COLO 205 = experiment: Cytotoxicity against human COLO205 cells assessed as inhibition of tumor growth after 24 hrs; format: functional, cell-based; conditions: COLO 205, 24 h
[3] = Cytotoxicity against human NCI60 cells assessed as inhibition of tumor growth after 24 hrs; format: functional, cell-based; conditions: NCI60, 24 h
[4] = Antileukemic activity against human RPMI8226 cells assessed as inhibition of tumor growth after 24 hrs; format: functional, cell-based; conditions: rpmi-8226
HCC 2998 = experiment: Cytotoxicity against human HCC2998 cells assessed as inhibition of tumor growth after 24 hrs; format: functional, cell-based; conditions: HCC 2998, 24 h
K562 = experiment: Antileukemic activity against human K562 cells assessed as inhibition of tumor growth after 24 hrs; format: functional, cell-based; conditions: K562, 24 h
[5] = Cytotoxicity against human 22Rvl cells assessed as dead cells at 1 uM after 24 hrs; format: functional; summary of the method: as §1
LAPC4 = experiment: Cytotoxicity against human LAPC4 cells assessed as dead cells at 1 uM after 24 hrs; format: functional; summary of the method: as §1
[6] = Cytotoxicity against human NALM6 cells assessed as dead cells at 1 uM after 24 hrs; format: functional, NALM-6; summary of the method: as §1
BJAB = experiment: Cytotoxicity against human BJAB cells assessed as dead cells at 1 uM after 24 hrs; format: functional; summary of the method: as §1
Ramos = experiment: Cytotoxicity against human Ramos cells assessed as dead cells at 1 uM after 24 hrs; format: functional; summary of the method: as §1
[7] = Cytotoxicity against human SupT1 cells assessed as dead cells at 1 uM after 24 hrs; format: functional, SUP-T1; summary of the method: as §1
[8] = Antiproliferative activity against human Molt4/C8 cells after 72 hrs by coulter counting analysis; format: functional, cell-based; conditions: MOLT-4, 72 h
Summary of the method: (§2)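 Cells exposed to a range of concentrations in RPMI 1640 at 37°C for 72 h. Surviving cells counted by Coulter counter. IC50 taken from concentration-response curves, mean ± SD of at least three independent experiments.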

HS27 = experiment: Cytotoxicity against human HS27 cells assessed as dead cells at 1 uM after 24 hrs; format: cell-based; conditions: hs27, 24 h
Summary of the method: (§3)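 Compounds added from DMSO solutions to cells in medium (RPMI; DMEM for Hs-27 fibroblasts) and incubated 24 h at 37°C. Membrane disruption scored by propidium iodide uptake. Result is percentage of dead cells, average of three independent experiments.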

HL-60(TB) = experiment: Antileukemic activity against human HL-60(TB) cells assessed as inhibition of tumor growth after 24 hrs; format: functional, cell-based; conditions: HL-60, 24 h
SR = experiment: Antileukemic activity against human SR cells assessed as inhibition of tumor growth after 24 hrs; format: functional, cell-based
KM12 = experiment: Cytotoxicity against human KM12 cells assessed as inhibition of tumor growth after 24 hrs; format: functional, cell-based; conditions: KM12, 24 h
MCF7 = experiment: Cytotoxicity against human MCF7 cells assessed as dead cells at 1 uM after 24 hrs; format: functional; summary of the method: as §1
[9] = Cytotoxicity against human MCF10A cells assessed as dead cells at 1 uM after 24 hrs; format: cell-based; conditions: mcf-10a; summary of the method: as §3
Raji = experiment: Cytotoxicity against human Raji cells assessed as dead cells at 1 uM after 24 hrs; format: functional; summary of the method: as §1
CCRF-CEM [10] = experiment: Cytotoxicity against human CEM cells assessed as dead cells at 1 uM after 24 hrs; format: functional; summary of the method: as §1
SW-620 = experiment: Cytotoxicity against human SW620 cells assessed as inhibition of tumor growth after 24 hrs; format: functional, cell-based; conditions: SW-620, 24 h
CCRF-CEM [11] = experiment: Antiproliferative activity against human CEM cells after 72 hrs by coulter counting analysis; format: functional, cell-based; summary of the method: as §2
DU-145 = experiment: Cytotoxicity against human DU145 cells assessed as dead cells at 1 uM after 24 hrs; format: functional; summary of the method: as §1
EL4 = experiment: Cytotoxicity against mouse EL4 cells assessed as dead cells at 1 uM after 24 hrs; format: functional; summary of the method: as §1
[12] = Cytotoxicity against human HCT15 cells assessed as inhibition of tumor growth after 24 hrs; format: functional, cell-based; conditions: HCT-15, 24 h
Jurkat = experiment: Cytotoxicity against human Jurkat cells assessed as dead cells at 1 uM after 24 hrs; format: functional; summary of the method: as §1
L1210 = experiment: Antiproliferative activity against mouse L1210 cells after 72 hrs by coulter counting analysis; format: functional, cell-based; conditions: L1210, 72 h
HeLa = experiment: Antiproliferative activity against human HeLa cells after 72 hrs by coulter counting analysis; format: functional, cell-based; summary of the method: as §2
[13] = Cytotoxicity against human HuT-102 cells assessed as dead cells at 1 uM after 24 hrs; format: functional; summary of the method: as §1
HCC70 = experiment: Cytotoxicity against human HCC70 cells assessed as dead cells at 1 uM after 24 hrs; format: functional; summary of the method: as §1

Compound | Activity [1] | Activity (YT) | Activity [2] | IC50 (COLO 205) | IC50 [3] | IC50 [4] | IC50 (HCC 2998) | IC50 (K562) | Activity [5] | Activity (LAPC4) | Activity [6] | Activity (BJAB) | Activity (Ramos) | Activity [7] | IC50 [8] | Activity (HS27) | IC50 (HL-60(TB)) | IC50 (SR) | IC50 (KM12) | Activity (MCF7) | also measured
O=C1/C(=C/c2ccc(Cl)cc2)CN(C(=O)C(=O)N2C/C(=C\c3ccc(Cl)cc3)C(=O)/C(=C/c3ccc(Cl)cc3)C2)C/C1=C\c1ccc(Cl)cc1 | 0.4% | 21.5% | 10% | 160 nM | 220 nM | 50 nM | 310 nM | 130 nM | 13.6% | 27% | 59% | 43.1% | 82.9% | 18.1% | 294 nM | 0% | 190 nM | 20 nM | 210 nM | 17.8% | Activity [9]: 2.2%; Activity (Raji): 35.7%; Activity (CCRF-CEM [10]): 59.9%; IC50 (SW-620): 180 nM; IC50 (CCRF-CEM [11]): 793 nM; Activity (DU-145): 33.1%; Activity (EL4): 52.5%; IC50 [12]: 140 nM; Activity (Jurkat): 78.5%; IC50 (L1210): 547 nM; IC50 (HeLa): 649 nM; Activity [13]: 31.4%; Activity (HCC70): 8.4%
O=C1/C(=C/c2ccc(F)cc2)CN(C(=O)C(=O)N2C/C(=C\c3ccc(F)cc3)C(=O)/C(=C/c3ccc(F)cc3)C2)C/C1=C\c1ccc(F)cc1 | 3.1% | 17.1% | 5.5% | 630 nM | 580 nM | 120 nM | 620 nM | 280 nM | 30.1% | 11.3% | 61.6% | 61.8% | 53.3% | 35.6% | 83 nM | 0.6% | 1120 nM | 160 nM | 300 nM | 16.2% | Activity [9]: 7.7%; Activity (Raji): 33.5%; Activity (CCRF-CEM [10]): 85.3%; IC50 (SW-620): 320 nM; IC50 (CCRF-CEM [11]): 221 nM; Activity (DU-145): 15.2%; Activity (EL4): 34.7%; IC50 [12]: 160 nM; Activity (Jurkat): 87.8%; IC50 (L1210): 422 nM; IC50 (HeLa): 388 nM; Activity [13]: 64.4%; Activity (HCC70): 6.6%
O=C1/C(=C\c2ccc(Cl)cc2)CN(C(=O)CC(=O)N2C/C(=C\c3ccc(Cl)cc3)C(=O)/C(=C/c3ccc(Cl)cc3)C2)C/C1=C\c1ccc(Cl)cc1 | 20.6% | 16.8% | 32.7% | 80 nM | 90 nM | 20 nM | 130 nM | 30 nM | 1.7% | 1% | 68.6% | 49.9% | 86.3% | 21.1% | 1050 nM | 5.7% | 110 nM | 10 nM | 160 nM | 19.5% | Activity [9]: 3.1%; Activity (Raji): 32.7%; Activity (CCRF-CEM [10]): 83%; IC50 (SW-620): 30 nM; IC50 (CCRF-CEM [11]): 1060 nM; Activity (DU-145): 40.3%; Activity (EL4): 55.4%; IC50 [12]: 60 nM; Activity (Jurkat): 85.3%; IC50 (L1210): 847 nM; IC50 (HeLa): 822 nM; Activity [13]: 20.4%; Activity (HCC70): 7.8%
